Here are results for two compounds from ChEMBL document CHEMBL4033778, “Species-Selective Pyrimidineamine Inhibitors of Trypanosoma brucei S-Adenosylmethionine Decarboxylase” (J Med Chem, 2018).

Data set [1] addresses T1, S-adenosylmethionine decarboxylase proenzyme (Homo sapiens, UniProt P17707).
T1 sequence (P17707 whole entry): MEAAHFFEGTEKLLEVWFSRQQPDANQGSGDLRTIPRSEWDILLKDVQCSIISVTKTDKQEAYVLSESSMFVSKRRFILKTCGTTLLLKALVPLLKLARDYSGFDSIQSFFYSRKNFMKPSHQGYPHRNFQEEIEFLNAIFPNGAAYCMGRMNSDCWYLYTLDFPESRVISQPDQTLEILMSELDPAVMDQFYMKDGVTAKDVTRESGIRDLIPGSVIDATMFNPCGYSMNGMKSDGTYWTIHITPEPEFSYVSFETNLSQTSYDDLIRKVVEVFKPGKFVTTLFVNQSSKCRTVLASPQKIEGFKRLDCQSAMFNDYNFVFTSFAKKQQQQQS
The data set is described as follows: Inhibition of recombinant human N-terminal His6-tagged AdoMetDC expressed in Escherichia coli BL21/DE3 cells at pH 7.2 by RapidFire-MS-based enzyme activity assay.

A short description of data set [2]: Inhibition of recombinant Trypanosoma brucei N-terminal His6-tagged AdoMetDC/prozyme hetrodimer expressed in Escherichia coli BL21/DE3 cells at pH 7.2 by RapidFire-MS-based enzyme activity assay.
In data set [3] the test system is Trypanosoma brucei brucei. Nature of the data set: Antitrypanosomal activity against blood stream form Trypanosoma brucei brucei Lister 427 at 100 uM after 48 hrs by CellTiter-Glo assay. The data set is classed as functional. Summed up: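 Bloodstream-form parasites grown in HMI-19 with fetal bovine serum, exposed 48 h to a 3-fold serial dilution (0.0038–25 μM or 0.015–100 μM final; 0.1% DMSO vehicle). Cell density read by ATP bioluminescence (CellTiter-Glo). Triplicate; EC50 from normalized response vs log concentration fit, bottom fixed at 0, Hill slope fixed at –8 when curve steepness gave ambiguous fit. Percent inhibition given at top concentration when <50%.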

Data set [4] can be described thus: Inhibition of recombinant Trypanosoma brucei N-terminal His6-tagged AdoMetDC/prozyme hetrodimer expressed in Escherichia coli BL21/DE3 cells at pH 7.7 by RapidFire-MS-based enzyme activity assay.
Data set [5] relates to Trypanosoma brucei. The data set is described as follows: Reversible inhibition of recombinant Trypanosoma brucei N-terminal His6-tagged AdoMetDC/prozyme hetrodimer expressed in Escherichia coli BL21/DE3 cells using S-adenosyl-L-methionine as substrate preincubated for 30 mins followed by 100 fold dilution and substrate addition measured every 5 mins by RapidFire-mass spectrometry.

Data set [6] deals with Liver. Nature of the data set: Metabolic stability in mixed gender human pooled liver microsomes at 1 uM in presence of NADPH measured up to 30 mins by LC-MS/MS method. In kind it is ADME, microsome. Conditions: 0.5 h.
Data set [7] has as its system Liver. The data set is described as follows: Metabolic stability in CD-1 mouse pooled liver microsomes at 1 uM in presence of NADPH measured up to 30 mins by LC-MS/MS method. The data set is classed as ADME, microsome. Conditions: 0.5 h. In general terms: Liver microsomes are vesicles of endoplasmic reticulum, rich in cytochrome P450 enzymes.
Data set [8] addresses T2, S-adenosylmethionine decarboxylase proenzyme (Homo sapiens) (UniProt P17707).
T2 sequence (whole entry): T1 sequence (P17707 whole entry)
Nature of the data set: Inhibition of recombinant human N-terminal His6-tagged AdoMetDC expressed in Escherichia coli BL21/DE3 cells at 180 uM at pH 7.2 by RapidFire-MS-based enzyme activity assay.

Data set [9] addresses T3, S-adenosylmethionine decarboxylase proenzyme (Trypanosoma brucei brucei) (UniProt P50244).
T3 sequence (whole entry): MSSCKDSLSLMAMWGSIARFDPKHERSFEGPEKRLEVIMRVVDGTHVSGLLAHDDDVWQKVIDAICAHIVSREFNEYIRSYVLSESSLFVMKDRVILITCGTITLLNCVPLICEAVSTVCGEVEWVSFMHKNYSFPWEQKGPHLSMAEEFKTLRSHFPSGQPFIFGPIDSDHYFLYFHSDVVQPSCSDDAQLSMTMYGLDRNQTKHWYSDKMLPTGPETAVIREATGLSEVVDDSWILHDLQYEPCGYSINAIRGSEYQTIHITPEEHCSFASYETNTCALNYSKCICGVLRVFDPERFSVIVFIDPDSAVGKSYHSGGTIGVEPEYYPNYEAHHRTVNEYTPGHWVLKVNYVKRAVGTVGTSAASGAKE
The data set is described as follows: Inhibition of AdoMetDC in bloodstream form Trypanosoma brucei brucei Lister 427 assessed as increase in prozyme level at 1.5 times EC50 after 24 hrs by Western blot method. (In general: A western blot detects proteins with antibodies after separation by electrophoresis.)

Data set [10] can be described thus: Inhibition of recombinant Trypanosoma brucei N-terminal His6-tagged AdoMetDC/prozyme hetrodimer expressed in Escherichia coli BL21/DE3 cells at pH 6.8 by RapidFire-MS-based enzyme activity assay.
The test system of data set [11] is human MDR1 (P-gp). Nature of the data set: Apparent permeability from basolateral side to apical side in MDCK2 harboring human MDR1 cells in absence of Pgp inhibitor GF120918 at 10 to 20 uM after 60 mins by LC-MS/MS method. The data set is classed as ADME, cell-based, Canis lupus familiaris, MDCK-II. Conditions: dog, MDCK-MDR1. In short, it runs like this:
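MDCKII-hMDR1 monolayer permeability measured with or without Pgp inhibitor GF120918.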

A short description of data set [12]: Competitive inhibition of recombinant Trypanosoma brucei N-terminal His6-tagged AdoMetDC/prozyme hetrodimer expressed in Escherichia coli BL21/DE3 cells using S-adenosyl-L-methionine as substrate preincubated for 30 mins followed by substrate addition measured every 5 mins by double-reciprocal Lineweaver-Burk plot analysis.
The test system of data set [13] is Trypanosoma brucei. Nature of the data set: Ratio of IC50 for recombinant Trypanosoma brucei N-terminal His6-tagged AdoMetDC/prozyme hetrodimer expressed in Escherichia coli BL21/DE3 cells at pH 7.7 to IC50 for recombinant Trypanosoma brucei N-terminal His6-tagged AdoMetDC/prozyme hetrodimer expressed in Escherichia coli BL21/DE3 cells at pH 6.8.

Each structure is given as a SMILES string. Activity calls are given as the source filed them. No cut-off for these calls is given here. A value given as a limit tells only on which side of the number the result lay.

Regarding `Cc1cc(Nc2cc(Cl)cc(Cl)c2O)nc(N)n1`, the concentration for half-maximal inhibition (IC50) (in general, the concentration that gives 50% inhibition) in data set [1] is above 180 µM; in data set [2], 37 µM. The same compound yielded an Activity in data set [3] of 26%.
Take `Cc1cc(Nc2cc(Cl)cc(Cl)c2)nc(N)n1`: the IC50 in data set [4] was 30 µM; in data set [2], 3.7 µM; in [10], 0.5 µM. Besides, the inhibition entry in data set [5] and in data set [9] was “Active” each time. For the same compound, the Stability result in data set [6] and in [7] was “Unstable” each time. For the same compound, the inhibition – broadly, the relative decrease from the control value, in per cent – in data set [8] was 27%. In [11], the Papp B→A (usually the apparent permeability from the basolateral to the apical side of a cell layer) at 1 h, up to 20 µM was 13.5 ×10⁻⁶ cm/s. Further, the Ki (usually the dissociation constant of the complex between target and ligand, obtained from inhibition or displacement) in data set [12] is 2.6 µM. For the same compound, the Ratio IC50 in data set [13] turned out to be 60.
